Results: ChEMBL document CHEMBL4602731, “A γ-Lactam Siderophore Antibiotic Effective against Multidrug-Resistant Gram-Negative Bacilli” (J Med Chem, 2020)
In brackets after ≈: the same amount, converted by molar mass.

Tests used:
Pseudomonas aeruginosa [1] = test: Antimicrobial activity against Pseudomonas aeruginosa clinical isolates by standard broth microdilution method; format: functional
Klebsiella pneumoniae = test: Antimicrobial activity against Klebsiella pneumoniae clinical isolates by standard broth microdilution method; format: functional
Escherichia coli = test: Antimicrobial activity against Escherichia coli clinical isolates by standard broth microdilution method; format: functional
[2] = Stability in pH 7.5 phosphate buffer assessed as compound hydrolysis measured 24 hrs after reconstitution; format: physicochemical; conditions: read-out: Drug degradation
[3] = Substrate activity at OXA-24 (unknown origin) assessed as compound hydrolysis at 100 uM by diode array spectrophotometry; format: ADME; conditions: bacteria
[4] = Volume of distribution at steady state in CD1 mouse at 50 mg/kg, iv after 2 hrs by HPLC-MS/MS analysis; format: ADME, organism-based; conditions: in vivo
Summary of the method: (§1)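 CD-1 mice, single IV dose of 50 mg/kg, parallel sampling in groups of 24 animals. Blood is taken by cardiac puncture under isoflurane into lithium heparin or K2EDTA tubes and spun at 2500 × g for 15 min at 4 °C. Plasma is precipitated with acetonitrile and run on HPLC-MS/MS against a spiked-plasma calibration curve with internal standard. Parameters come from noncompartmental analysis.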

[5] = Substrate activity at NDM-1 (unknown origin) assessed as Kcat/Km ratio for compound hydrolysis by diode array spectrophotometry; format: ADME; conditions: bacteria
Summary of the method: (§2)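 The compound is the substrate, in molar excess for pseudo-first-order conditions. Hydrolysis is followed spectrophotometrically at Δε336 = −5500 M−1 cm−1 in a 1 cm quartz cuvette.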

[6] = molecular target: cGMP-inhibited 3',5'-cyclic phosphodiesterase 3A (Homo sapiens) (UniProt Q14432); test: Inhibition of PDE3A (unknown origin) at 30 uM relative to control
Summary of the method: (§3)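 Safety panel of 44 enzymes, receptors and channels, with compound tested at 30 μM. Percent inhibition is measured.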

Cytochrome P450 = test: Inhibition of CYP450 (unknown origin) at 30 uM; format: ADME, protein assay; conditions: human
Pseudomonas aeruginosa [7] = test: Antimicrobial activity against Pseudomonas aeruginosa clinical isolate in presence of 1 ug/ml iron by standard broth microdilution method
[8] = Substrate activity at IMP-1 (unknown origin) assessed as Kcat/Km ratio for compound hydrolysis by diode array spectrophotometry; format: ADME; conditions: bacteria
Pseudomonas aeruginosa [9] = test: Antimicrobial activity against Pseudomonas aeruginosa clinical isolate in absence of iron by standard broth microdilution method
[10] = AUClast in CD1 mouse at 50 mg/kg, iv after 2 hrs by HPLC-MS/MS analysis; format: ADME, organism-based; design: time < 2 hr, dose 50 mg/kg, route intravenous; conditions: in vivo; summary of the method: as §1
[11] = molecular target: Penicillin-binding protein 3 (Pseudomonas aeruginosa) (UniProt Q51504); test: Stabilization of Pseudomonas aeruginosa PBP3 assessed as melting temperature at 1 mM by DSF thermal shift assay (reference value: 44.1 +/- 0.14 degC)
Summary of the method: (§4)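 Ligand at […], ceftazidime at 0.2 mM as positive control; no-ligand control with 1% DMSO. Derivative of fluorescence change plotted against temperature.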

[12] = Substrate activity at KPC-2 (unknown origin) assessed as compound hydrolysis at 100 uM by diode array spectrophotometry; format: ADME; conditions: bacteria
[13] = Substrate activity at IMP-1 (unknown origin) assessed as Kcat for compound hydrolysis by diode array spectrophotometry; format: ADME; conditions: bacteria
Pseudomonas aeruginosa [14] = test: Antimicrobial activity against Pseudomonas aeruginosa PAO1 in presence of 1 ug/ml iron by standard broth microdilution method; format: functional
Summary of the method: (§5)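 MICs by CLSI broth microdilution, inoculum 6 × 10^4 CFU/mL, in cation-adjusted Mueller–Hinton broth iron-depleted with cation-exchange resin (reported to leave 0.02 μg/mL iron). Soluble iron added back; total media iron expected 0.02, 0.12, 1.02 and 10.02 μg/mL.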

Pseudomonas aeruginosa [15] = test: Antimicrobial activity against Pseudomonas aeruginosa clinical isolate in presence of 10 ug/ml iron by standard broth microdilution method
[16] = molecular target: Voltage-gated inwardly rectifying potassium channel KCNH2 (Homo sapiens, UniProt Q12809); test: Binding affinity to human ERG at 30 uM
Pseudomonas aeruginosa [17] = test: Antimicrobial activity against Pseudomonas aeruginosa PAO1 in presence of 10 ug/ml iron by standard broth microdilution method; format: functional; summary of the method: as §5
[18] = Plasma concentration CD1 mouse at 50 mg/kg, iv after 2 hrs by HPLC-MS/MS analysis; format: ADME, organism-based; summary of the method: as §1
[19] = Stability in pH 7.5 phosphate buffer assessed as compound hydrolysis after 2 weeks at room temperature; format: physicochemical; conditions: read-out: Drug degradation
[20] = AUC (infinity) in CD1 mouse at 50 mg/kg, iv after 2 hrs by HPLC-MS/MS analysis; format: ADME, organism-based; design: dose 50 mg/kg, route intravenous, time infinity; conditions: in vivo; summary of the method: as §1
[21] = Solubility in pH 7.5 phosphate buffer by nephelometry; format: physicochemical
Summary of the method: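 Solubility in pH 7.5 phosphate buffer, measured by nephelometry.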

[22] = Initial drug concentration in CD1 mouse at 50 mg/kg, iv after 2 hrs by HPLC-MS/MS analysis; format: ADME, organism-based; conditions: in vivo; summary of the method: as §1
[23] = Half life human liver microsomes; format: ADME, Microsome
Hepatocyte = test: Toxicity in human primary hepatocytes at 100 uM incubated for 72 hrs; format: cell-based
Summary of the method: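 Primary human hepatocytes exposed to compound at a maximum of 100 μM for 72 h.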

[24] = molecular target: Penicillin-binding protein 3 (Pseudomonas aeruginosa, UniProt Q51504); test: Inhibition of Pseudomonas aeruginosa PBP3 assessed as reduction in fluorescence intensity of bocillin labeled protein pre-incubated for 20 mins before bocillin addition by SDS-PAGE analysis
[25] = Half life CD1 mouse liver microsomes; format: ADME, Microsome
[26] = Substrate activity at NDM-1 (unknown origin) assessed as Kcat for compound hydrolysis by diode array spectrophotometry; format: ADME; conditions: bacteria; summary of the method: as §2
[27] = molecular target: Prostaglandin G/H synthase 1 (Homo sapiens) (UniProt P23219); test: Inhibition of COX1 (unknown origin) at 30 uM relative to control; summary of the method: as §3
Pseudomonas aeruginosa [28] = test: Antimicrobial activity against Pseudomonas aeruginosa PAO1 in presence of 0.1 ug/ml iron by standard broth microdilution method; format: functional
Summary of the method: (§6)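 CLSI broth microdilution in iron-depleted cation-adjusted Mueller–Hinton broth, made by cation-exchange resin treatment, with an inoculum of 6 × 10^4 CFU/mL. For the iron series, soluble iron is added to the depleted medium. Total iron in the tested media is expected to be 0.02, 0.12, 1.02 and 10.02 μg/mL.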

[29] = Substrate activity at OXA-23 (unknown origin) assessed as compound hydrolysis at 100 uM by diode array spectrophotometry; format: ADME; conditions: bacteria
[30] = Half life in CD1 mouse at 50 mg/kg, iv after 2 hrs by HPLC-MS/MS analysis; format: ADME, organism-based; conditions: in vivo; summary of the method: as §1
[31] = AUC (extrapolated) in CD1 mouse at 50 mg/kg, iv after 2 hrs by HPLC-MS/MS analysis; format: ADME, organism-based; conditions: in vivo; summary of the method: as §1
[32] = molecular target: Penicillin-binding protein 3 (Pseudomonas aeruginosa) (UniProt Q51504); test: Stabilization of Pseudomonas aeruginosa PBP3 assessed as increase in melting temperature at 1 mM by DSF thermal shift assay
[33] = Substrate activity at VIM-2 (unknown origin) assessed as Kcat/Km ratio for compound hydrolysis by diode array spectrophotometry; format: ADME; conditions: bacteria
[34] = Substrate activity at VIM-2 (unknown origin) assessed as Kcat for compound hydrolysis by diode array spectrophotometry; format: ADME; conditions: bacteria
[35] = Substrate activity at PER-2 (unknown origin) assessed as compound hydrolysis at 100 uM by diode array spectrophotometry; format: ADME; conditions: bacteria
Pseudomonas aeruginosa [36] = test: Antimicrobial activity against Pseudomonas aeruginosa PAO1 in absence of iron by standard broth microdilution method; format: functional; summary of the method: as §6
Pseudomonas aeruginosa [37] = test: Antimicrobial activity against Pseudomonas aeruginosa clinical isolate in presence of 0.1 ug/ml iron by standard broth microdilution method
[38] = Inhibition of Acinetobacter baumanni PBP3 assessed as reduction in fluorescence intensity of bocillin labeled protein by SDS-PAGE analysis; design: species or system Acinetobacter baumannii
[39] = molecular target: Penicillin-binding protein 3 (Pseudomonas aeruginosa) (UniProt Q51504); test: Stabilization of Pseudomonas aeruginosa PBP3 assessed as melting temperature at 0.2 mM by DSF thermal shift assay (reference value: 44.1 +/- 0.14 degC); summary of the method: as §4

Penicillin-binding protein 3 (Pseudomonas aeruginosa), sequence (Q51504 as listed by the source): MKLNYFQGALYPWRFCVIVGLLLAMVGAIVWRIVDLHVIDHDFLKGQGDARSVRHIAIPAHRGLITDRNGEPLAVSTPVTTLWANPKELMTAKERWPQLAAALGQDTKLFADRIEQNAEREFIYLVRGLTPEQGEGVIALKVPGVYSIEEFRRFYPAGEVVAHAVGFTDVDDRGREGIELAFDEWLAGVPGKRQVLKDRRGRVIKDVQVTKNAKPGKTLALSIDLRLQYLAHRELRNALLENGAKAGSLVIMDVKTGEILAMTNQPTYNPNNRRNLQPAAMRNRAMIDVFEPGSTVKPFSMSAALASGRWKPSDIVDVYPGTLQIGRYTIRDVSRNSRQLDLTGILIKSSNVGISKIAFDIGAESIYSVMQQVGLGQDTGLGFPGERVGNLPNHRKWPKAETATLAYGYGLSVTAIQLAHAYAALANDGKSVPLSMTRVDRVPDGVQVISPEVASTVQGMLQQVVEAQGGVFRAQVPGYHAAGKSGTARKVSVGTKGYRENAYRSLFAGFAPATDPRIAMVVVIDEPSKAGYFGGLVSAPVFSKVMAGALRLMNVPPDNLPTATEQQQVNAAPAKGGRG
Penicillin-binding protein 3, sequence (Q51504 whole entry): as the sequence (Q51504 as listed by the source) above
cGMP-inhibited 3',5'-cyclic phosphodiesterase 3A (Homo sapiens), sequence (Q14432 whole entry): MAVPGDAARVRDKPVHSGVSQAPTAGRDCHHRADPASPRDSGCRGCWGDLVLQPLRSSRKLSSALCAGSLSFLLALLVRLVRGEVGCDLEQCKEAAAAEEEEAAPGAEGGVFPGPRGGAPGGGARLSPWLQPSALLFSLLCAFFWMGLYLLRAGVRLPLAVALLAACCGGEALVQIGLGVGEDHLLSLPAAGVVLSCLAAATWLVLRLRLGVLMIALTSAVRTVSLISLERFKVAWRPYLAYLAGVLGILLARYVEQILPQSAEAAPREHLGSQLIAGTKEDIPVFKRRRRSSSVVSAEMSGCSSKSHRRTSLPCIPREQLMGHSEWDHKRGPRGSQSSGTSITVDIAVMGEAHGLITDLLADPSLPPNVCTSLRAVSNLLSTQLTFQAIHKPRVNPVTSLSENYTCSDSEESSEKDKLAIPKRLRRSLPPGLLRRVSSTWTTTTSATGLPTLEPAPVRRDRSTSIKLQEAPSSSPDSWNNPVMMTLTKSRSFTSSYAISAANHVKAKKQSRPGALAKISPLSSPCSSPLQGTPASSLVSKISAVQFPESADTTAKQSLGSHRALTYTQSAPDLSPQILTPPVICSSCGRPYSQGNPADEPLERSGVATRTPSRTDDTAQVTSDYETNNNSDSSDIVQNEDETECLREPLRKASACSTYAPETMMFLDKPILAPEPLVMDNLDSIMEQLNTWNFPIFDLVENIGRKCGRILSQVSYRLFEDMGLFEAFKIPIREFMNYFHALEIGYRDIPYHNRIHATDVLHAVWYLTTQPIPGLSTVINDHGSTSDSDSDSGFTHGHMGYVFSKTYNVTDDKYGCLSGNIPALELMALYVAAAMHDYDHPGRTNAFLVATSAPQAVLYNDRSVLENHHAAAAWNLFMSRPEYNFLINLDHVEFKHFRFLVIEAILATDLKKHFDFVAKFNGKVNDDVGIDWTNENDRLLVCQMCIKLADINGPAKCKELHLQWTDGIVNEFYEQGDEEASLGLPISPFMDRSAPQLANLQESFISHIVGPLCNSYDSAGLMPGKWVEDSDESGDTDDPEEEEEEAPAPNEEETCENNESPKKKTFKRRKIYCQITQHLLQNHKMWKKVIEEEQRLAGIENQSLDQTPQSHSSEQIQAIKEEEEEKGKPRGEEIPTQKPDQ
Prostaglandin G/H synthase 1 (Homo sapiens), sequence (P23219 whole entry): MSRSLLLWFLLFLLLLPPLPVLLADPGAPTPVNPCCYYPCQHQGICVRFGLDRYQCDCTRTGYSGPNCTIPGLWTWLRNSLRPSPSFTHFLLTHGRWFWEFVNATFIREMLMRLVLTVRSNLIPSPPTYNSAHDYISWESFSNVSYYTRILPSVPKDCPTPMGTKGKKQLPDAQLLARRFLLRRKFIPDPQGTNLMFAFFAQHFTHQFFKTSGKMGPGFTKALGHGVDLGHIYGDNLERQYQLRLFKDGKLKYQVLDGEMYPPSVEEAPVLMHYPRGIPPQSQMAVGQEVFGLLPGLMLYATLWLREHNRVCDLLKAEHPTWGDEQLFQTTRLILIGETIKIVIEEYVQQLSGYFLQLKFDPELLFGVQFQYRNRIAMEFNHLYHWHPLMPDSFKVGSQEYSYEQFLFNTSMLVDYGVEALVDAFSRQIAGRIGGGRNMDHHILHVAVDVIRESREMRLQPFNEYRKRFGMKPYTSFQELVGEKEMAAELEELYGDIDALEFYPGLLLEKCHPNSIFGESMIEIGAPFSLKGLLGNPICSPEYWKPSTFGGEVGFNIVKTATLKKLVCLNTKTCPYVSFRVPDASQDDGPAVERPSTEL
Voltage-gated inwardly rectifying potassium channel KCNH2, sequence (Q12809 whole entry): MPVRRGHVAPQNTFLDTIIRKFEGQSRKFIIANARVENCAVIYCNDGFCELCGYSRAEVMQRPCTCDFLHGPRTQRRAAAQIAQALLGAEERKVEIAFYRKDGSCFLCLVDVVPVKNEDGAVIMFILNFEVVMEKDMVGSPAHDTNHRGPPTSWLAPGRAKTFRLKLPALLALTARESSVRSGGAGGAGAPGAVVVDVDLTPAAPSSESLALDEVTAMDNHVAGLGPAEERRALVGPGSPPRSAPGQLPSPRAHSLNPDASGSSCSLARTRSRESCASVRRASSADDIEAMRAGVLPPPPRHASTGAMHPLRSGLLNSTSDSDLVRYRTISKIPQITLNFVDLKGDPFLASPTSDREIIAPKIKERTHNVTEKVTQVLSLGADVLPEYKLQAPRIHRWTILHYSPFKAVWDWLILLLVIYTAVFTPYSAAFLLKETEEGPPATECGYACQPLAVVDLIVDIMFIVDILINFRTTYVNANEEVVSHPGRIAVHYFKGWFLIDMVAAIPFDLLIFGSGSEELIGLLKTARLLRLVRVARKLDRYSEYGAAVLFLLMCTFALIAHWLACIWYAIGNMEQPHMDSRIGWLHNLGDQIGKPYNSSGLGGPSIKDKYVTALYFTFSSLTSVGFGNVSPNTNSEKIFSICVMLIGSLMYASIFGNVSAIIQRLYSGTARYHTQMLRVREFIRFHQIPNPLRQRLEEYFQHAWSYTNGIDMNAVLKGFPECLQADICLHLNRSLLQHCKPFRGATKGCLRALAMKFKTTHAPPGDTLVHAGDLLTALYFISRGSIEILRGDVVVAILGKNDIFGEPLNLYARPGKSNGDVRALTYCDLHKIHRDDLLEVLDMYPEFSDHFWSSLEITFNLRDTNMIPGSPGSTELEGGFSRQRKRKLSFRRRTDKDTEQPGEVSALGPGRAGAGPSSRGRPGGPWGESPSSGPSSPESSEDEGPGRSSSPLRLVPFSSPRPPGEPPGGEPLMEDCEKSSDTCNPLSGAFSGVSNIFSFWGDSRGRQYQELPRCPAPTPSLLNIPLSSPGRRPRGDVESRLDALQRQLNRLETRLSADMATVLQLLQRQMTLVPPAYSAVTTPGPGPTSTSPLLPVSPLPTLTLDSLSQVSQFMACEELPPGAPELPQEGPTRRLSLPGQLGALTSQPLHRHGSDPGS

C[C@@H](O)[C@H]1C(=O)N2C(C(=O)O)=C(S[C@@H]3CN[C@H](C(=O)N(C)C)C3)[C@H](C)[C@H]12 [MEROPENEM]
MIC50 (Pseudomonas aeruginosa [1]): 2 µg/mL (≈ 5.22 µM)
MIC90 (Pseudomonas aeruginosa [1]): > 8 µg/mL
MIC50 (Klebsiella pneumoniae): 16 µg/mL (≈ 41.7 µM)
MIC90 (Klebsiella pneumoniae): > 64 µg/mL
MIC50 (Escherichia coli): ≤ 1 µg/mL
MIC90 (Escherichia coli): 8 µg/mL (≈ 20.9 µM)
degraded at 24 h [2]: > 30%

CC(C)(O/N=C(\C(=O)N[C@H]1CN2CC(C(=O)NCCN3C(=O)c4cc(O)c(O)cc4C3=O)=C(C(=O)O)N2C1=O)c1csc(N)n1)C(=O)O
Activity [3]: Not Active
Vdss [4]: 2 L/kg
Kcat/Km [5]: 20000 M⁻¹ s⁻¹
inhibition [6]: 66%
inhibition (INH) (Cytochrome P450): Not Active
MIC (Pseudomonas aeruginosa [7]): > 16 µg/mL
Kcat/Km [8]: 70000 M⁻¹ s⁻¹
MIC (Pseudomonas aeruginosa [9]): 0.5 µg/mL (≈ 0.728 µM)
AUClast [10]: 55866 ng·h/mL
Tm [11]: 51 °C
Activity [12]: Not Active
Kcat [13]: 5 s⁻¹
MIC (Pseudomonas aeruginosa [14]): 16 µg/mL
MIC (Pseudomonas aeruginosa [15]): > 16 µg/mL
MIC50 (Pseudomonas aeruginosa [1]): 1 µg/mL (≈ 1.46 µM)
MIC90 (Pseudomonas aeruginosa [1]): 8 µg/mL (≈ 11.7 µM)
Activity [16]: Not Active
MIC (Pseudomonas aeruginosa [17]): > 16 µg/mL
concentration at 2 h [18]: 1400 ng/mL
degraded at 336 h [19]: 4%
AUC [20]: 57791 ng·h/mL
solubility kinetic [21]: > 100 µM
MIC50 (Klebsiella pneumoniae): 1 µg/mL (≈ 1.46 µM)
C0 [22]: 200844 ng/mL
t1/2 [23]: > 1 h
Activity (Hepatocyte): Non-Toxic
IC50 [24]: 2500 nM
t1/2 [25]: > 1 h
MIC50 (Escherichia coli): 1 µg/mL (≈ 1.46 µM)
Kcat [26]: 7 s⁻¹
inhibition [27]: 63%
MIC (Pseudomonas aeruginosa [28]): 2 µg/mL
Activity [29]: Not Active
t1/2 [30]: 11 h
%AUCextra [31]: 3%
ΔTm [32]: 7 °C
Kcat/Km [33]: 20000 M⁻¹ s⁻¹
Kcat [34]: 20 s⁻¹
Activity [35]: Not Active

CC(C)(O/N=C(\C(=O)N[C@@H]1C(=O)N2C(C(=O)[O-])=C(C[N+]3(CCNC(=O)c4ccc(O)c(O)c4Cl)CCCC3)CS[C@H]12)c1csc(N)n1)C(=O)O [CEFIDEROCOL]
MIC (Pseudomonas aeruginosa [7]): 0.25 µg/mL
MIC (Pseudomonas aeruginosa [9]): 0.13 µg/mL (≈ 0.173 µM)
MIC (Pseudomonas aeruginosa [36]): 0.06 µg/mL (≈ 0.0798 µM)
MIC (Pseudomonas aeruginosa [14]): 0.5 µg/mL
MIC (Pseudomonas aeruginosa [15]): 1 µg/mL
MIC (Pseudomonas aeruginosa [37]): 0.13 µg/mL
MIC (Pseudomonas aeruginosa [17]): 2 µg/mL

C[C@@H](O)[C@H]1C(=O)N2C(C(=O)O)=C(SCCN=CN)C[C@H]12 [IMIPENEM ANHYDROUS]
Kcat/Km [8]: 3.2e+06 M⁻¹ s⁻¹
Kcat [13]: 36 s⁻¹
Kcat/Km [33]: 6.7e+06 M⁻¹ s⁻¹
Kcat [34]: 57 s⁻¹

NC(=O)[C@@H]1CC[C@@H]2CN1C(=O)N2OS(=O)(=O)O [AVIBACTAM]
MIC50 (Pseudomonas aeruginosa [1]): 4 µg/mL (≈ 15.1 µM)
MIC90 (Pseudomonas aeruginosa [1]): > 32 µg/mL
MIC50 (Klebsiella pneumoniae): 0.5 µg/mL (≈ 1.89 µM)
MIC90 (Klebsiella pneumoniae): 2 µg/mL (≈ 7.54 µM)

C[C@@H](O)[C@H]1C(=O)N2C(C(=O)O)=C(S[C@@H]3CN[C@H](CNS(N)(=O)=O)C3)[C@H](C)[C@H]12 [DORIPENEM]
IC50 [38]: 2300 nM

CC(C)(O/N=C(\C(=O)N[C@@H]1C(=O)N2C(C(=O)[O-])=C(C[n+]3ccccc3)CS[C@H]12)c1csc(N)n1)C(=O)O [CEFTAZIDIME]
MIC (Pseudomonas aeruginosa [7]): 1 µg/mL
MIC (Pseudomonas aeruginosa [9]): 1 µg/mL (≈ 1.83 µM)
MIC (Pseudomonas aeruginosa [15]): 1 µg/mL
MIC50 (Pseudomonas aeruginosa [1]): 4 µg/mL (≈ 7.32 µM)
MIC90 (Pseudomonas aeruginosa [1]): > 16 µg/mL
MIC (Pseudomonas aeruginosa [37]): 1 µg/mL
Tm [39]: 56.5 °C
MIC50 (Klebsiella pneumoniae): > 64 µg/mL
MIC90 (Klebsiella pneumoniae): > 64 µg/mL
MIC50 (Escherichia coli): 2 µg/mL (≈ 3.66 µM)
MIC90 (Escherichia coli): > 16 µg/mL
